Data as given in ChEMBL document CHEMBL1121955, “Cardenolide analogues. 14. Synthesis and biological activity of glucosides of C17 beta-modified derivatives of digitoxigenin” (J Med Chem, 1982).
Activity calls are given as the source filed them.

Tests used:
Cavia porcellus [1] = species: Cavia porcellus; experiment: The dose producing 75% increase in contractility in guinea pig atria; type: functional
In short: (§1)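 Isolated guinea pig left atria were equilibrated 1 h, set to 1 g resting tension, and paced with 10-ms rectangular pulses at 90/min, 20% above threshold (minimum 5 V). Cumulative doses in propylene glycol/water (7:3) were added at 30-min intervals or 5 min after maximum effect. Isometric force change was referenced to control atria. At least nine replicate curves were fitted, and ΔF75 was read from the pooled fitted curve.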

Cavia porcellus [2] = species: Cavia porcellus; experiment: Binding affinity against digitalis receptor was determined relative to digitoxigenin
Cavia porcellus [3] = species: Cavia porcellus; experiment: The dose producing 75% increase in contractility in guinea pig atria; Inactive; type: functional; in short: as §1
Cavia porcellus [4] = species: Cavia porcellus; experiment: Relative potency of compound to Digitalis receptor was determined to that of digitoxigenin; Inactive
Cavia porcellus [5] = species: Cavia porcellus; experiment: The dose producing 75% increase in contractility in guinea pig atria

Row | Compound | Delta F75 (Cavia porcellus [1]) [M l-1] | other results
1 | C[C@]12CC[C@H](O)CC1CC[C@@H]1[C@@H]2CC[C@]2(C)[C@@H](/C=C/C#N)CC[C@]12O (some centres not stated) | 1.6e-06 | Relative potency (Cavia porcellus [2]): 0.69
2 | COC(=O)/C=C/[C@H]1CC[C@@]2(O)[C@@H]3CC[C@H]4C[C@@H](O[C@@H]5O[C@H](CO)[C@@H](O)[C@H](O)[C@H]5O)CC[C@]4(C)[C@H]3CC[C@]12C | 1.5e-06 | 
3 | CC(=O)/C=C/[C@H]1CC[C@@]2(O)[C@@H]3CC[C@H]4C[C@@H](O[C@@H]5O[C@H](CO)[C@@H](O)[C@H](O)[C@H]5O)CC[C@]4(C)[C@H]3CC[C@]12C | 3.1e-06 | 
4 | C[C@]12CC[C@H](O)CC1CC[C@@H]1[C@@H]2CC[C@]2(C)[C@@H](/C=C/C(=O)O)CC[C@]12O (some centres not stated) |  | Delta F75 (Cavia porcellus [3]): inactive; Relative potency (Cavia porcellus [4]): inactive
5 | C[C@]12CC[C@H](O[C@@H]3O[C@H](CO)[C@@H](O)[C@H](O)[C@H]3O)C[C@@H]1CC[C@@H]1[C@@H]2CC[C@]2(C)[C@@H](/C=C/C#N)CC[C@@]12O | 6.9e-07 | 
6 | CCOC(=O)/C=C/[C@H]1CC[C@@]2(O)[C@@H]3CC[C@H]4C[C@@H](O[C@@H]5O[C@H](CO)[C@@H](O)[C@H](O)[C@H]5O)CC[C@]4(C)[C@H]3CC[C@]12C | 6.2e-06 | 
7 | C[C@]12CC[C@H](O)C[C@H]1CC[C@@H]1[C@@H]2CC[C@]2(C)[C@@H](C3=CC(=O)OC3)CC[C@]12O [DIGITOXIGENIN] |  | Delta F75 (Cavia porcellus [5]): 1.1e-06 M l-1; Relative potency (Cavia porcellus [2]): 1
8 | C[C@H]1O[C@@H](O[C@H]2[C@@H](O)C[C@H](O[C@H]3[C@@H](O)C[C@H](O[C@H]4CC[C@@]5(C)[C@H](CC[C@@H]6[C@@H]5C[C@@H](O)[C@]5(C)[C@@H](C7=CC(=O)OC7)CC[C@]65O)C4)O[C@@H]3C)O[C@@H]2C)C[C@H](O)[C@@H]1O [DIGOXIN] | 6.6e-07 | 
9 | CC(C)OC(=O)/C=C/[C@H]1CC[C@@]2(O)[C@@H]3CC[C@H]4C[C@@H](O[C@@H]5O[C@H](CO)[C@@H](O)[C@H](O)[C@H]5O)CC[C@]4(C)[C@H]3CC[C@]12C | 1.5e-05 | 
10 | C[C@]12CC[C@H](O)C[C@H]1CC[C@@H]1[C@@H]2CC[C@]2(C)[C@@H](/C=C/C(N)=O)CC[C@]12O | <20 | Relative potency (Cavia porcellus [2]): < 0.01
11 | C[C@@H]1O[C@@H](O[C@H]2C[C@@H](O)[C@]3(CO)[C@H]4[C@H](O)C[C@]5(C)[C@@H](C6=CC(=O)OC6)CC[C@]5(O)[C@@H]4CC[C@]3(O)C2)[C@H](O)[C@H](O)[C@H]1O [OUABAIN] |  | Delta F75 (Cavia porcellus [5]): 2.9e-07 M l-1
12 | CCCOC(=O)/C=C/[C@H]1CC[C@@]2(O)[C@@H]3CC[C@H]4C[C@@H](O[C@@H]5O[C@H](CO)[C@@H](O)[C@H](O)[C@H]5O)CC[C@]4(C)[C@H]3CC[C@]12C | 1.1e-05 | 
13 | C[C@H]1O[C@@H](O[C@H]2[C@@H](O)C[C@H](O[C@H]3[C@@H](O)C[C@H](O[C@H]4CC[C@@]5(C)[C@H](CC[C@@H]6[C@@H]5CC[C@]5(C)[C@@H](C7=CC(=O)OC7)CC[C@]65O)C4)O[C@@H]3C)O[C@@H]2C)C[C@H](O)[C@@H]1O [DIGITOXIN] | 1.6e-07 | 
14 | COC(=O)/C=C/[C@H]1CC[C@]2(O)[C@@H]3CCC4C[C@@H](O)CC[C@]4(C)[C@H]3CC[C@]12C (some centres not stated) | 3.8e-06 | Relative potency (Cavia porcellus [2]): 0.29
15 | CC(=O)/C=C/[C@H]1CC[C@]2(O)[C@@H]3CCC4C[C@@H](O)CC[C@]4(C)[C@H]3CC[C@]12C (some centres not stated) | 5.6e-06 | 
16 | CC(C)COC(=O)/C=C/[C@H]1CC[C@@]2(O)[C@@H]3CC[C@H]4C[C@@H](O[C@@H]5O[C@H](CO)[C@@H](O)[C@H](O)[C@H]5O)CC[C@]4(C)[C@H]3CC[C@]12C | 6.3e-05 | 
17 | CCCCOC(=O)/C=C/[C@H]1CC[C@@]2(O)[C@@H]3CC[C@H]4C[C@@H](O[C@@H]5O[C@H](CO)[C@@H](O)[C@H](O)[C@H]5O)CC[C@]4(C)[C@H]3CC[C@]12C | 6.9e-05 | 
